Bioassay records from PubChem BioAssay.
Mdm2 ligase inh: blocks human Mdm2 ubiquitin ligase activity; Q00987; cell-based MDM2 ubiquitination luciferase reporter, 2 h; 0 = plate control, 100 = twice control, blank-subtracted; signal enhancement, % at 5 µM; actives 0.11% (n = 210,000); AID 1230;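 active = signal enhancement of 30% or more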;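 also: luminescence tracks abundance of the self-degrading MDM2-luciferase fusion protein; higher signal means inhibition of MDM2 E3 ligase activity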
Target sequence (Q00987 whole entry, looked up, the tested form may be a part): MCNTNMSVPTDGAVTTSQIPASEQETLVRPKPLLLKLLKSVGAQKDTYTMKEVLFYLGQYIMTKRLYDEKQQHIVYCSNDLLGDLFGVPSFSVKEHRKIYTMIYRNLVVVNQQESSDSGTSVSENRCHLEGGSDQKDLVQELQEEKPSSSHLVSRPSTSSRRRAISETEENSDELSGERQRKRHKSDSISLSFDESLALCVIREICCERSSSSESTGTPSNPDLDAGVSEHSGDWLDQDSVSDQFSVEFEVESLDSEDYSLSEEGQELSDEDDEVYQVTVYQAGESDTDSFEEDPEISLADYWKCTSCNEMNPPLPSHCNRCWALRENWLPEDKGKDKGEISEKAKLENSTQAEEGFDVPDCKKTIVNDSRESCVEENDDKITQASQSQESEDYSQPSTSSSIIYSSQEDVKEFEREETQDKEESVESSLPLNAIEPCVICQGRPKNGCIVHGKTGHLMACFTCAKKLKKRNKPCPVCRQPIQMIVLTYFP
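Buffer or medium: Cells held in DMEM | Assay system: Stable mammalian line carrying autodegrading MDM2–luciferase fusion reporter | Quantity: 2000 cells/well | Times: 4 h settle plus 2 h compound, 37 °C | Doses: One concentration, 5 µM, with 0.2% DMSO | Technique: Luminescence with SteadyLite reagent, 15 min at room temperature | Benchmarks: Plate controls and plate blanks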
zVAD death inh: blocks zVAD induced death of L929 cells | L929 zVAD necroptosis rescue, ATP luminescence, 24 h; with zVAD 60 µM | viability rescue, % at 10 µM | actives 0.38% (n = 220,000) | AID 1377;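 active = activation, scaled between plate controls, above about 75%, limit read from the data; inactive = activation under that limit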;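 also: 0% = zVAD with DMSO and 100% = DMSO alone without zVAD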
Hck Nef HTS: blocks Nef-activated human Hck kinase | P08631 | Recombinant Hck-YEEI plus Nef, Z-Lyte FRET kinase assay | inhibition, % at 20 µM | actives 0.68% (n = 220,000) | AID 463187;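 active = Hck-Nef kinase inhibition above about 50%, limit read from the data; inactive = inhibition below that limit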;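 also: 0% = DMSO with Hck plus Nef and 100% = Hck alone without Nef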
Autophagy mod: autophagy modulation, high-content screen | MEF GFP-LC3 puncta imaging; test concentration mostly 10 µM | calls only at 10 µM (by protocol) | actives 0.98% (n = 190,000) | AID 463193;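 active = percentage of spot-positive cells more than 3 SD above its plate mean, without a fluorescence outlier flag or 80% toxicity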;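 also: spot-positive cell cutoff set from DMSO-treated cells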
TNF death inh: TNF-alpha cell death inhibition in Jurkat FADD-/- cells; Jurkat FADD-/- TNF necroptosis rescue, ATP luminescence, 24 h; 0 = TNF only, 100 = no-TNF cells; activation (protection from cell death), % at 10 µM; actives 0.068% (n = 220,000); AID 463075;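 active = activation, meaning protection from cell death, of at least 50% relative to plate controls; inactive = activation below 50%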;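 also: necroptosis triggered by 40 ng/mL TNF-alpha added together with compound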
Dynein transport: dynein cargo transport inhibition; 3617.4 mouse cells, GR-EGFP nuclear translocation imaging; test concentration mostly 20 µM; stimulated with dexamethasone, 1 µM; stronger effect = lower value; z-score, hits read low; actives 0.47% (n = 220,000); AID 1381;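 active = plate z-score of nuclear minus cytoplasmic receptor signal below a set negative limit, without overly bright fluorescence or cell loss, cut at about -3.5 in these data, passing the limit was not always enough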;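 also: z-score of nuclear minus cytoplasmic ring GR-EGFP intensity difference per well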
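Medium: Induction medium lacking tetracycline, stripped serum | Probe or stimulus: 1.0 µM final dexamethasone stimulus | Schedule: 48 h induction, then 1 h compound, then 30 min agonist, 37 °C | Signal: Automated 10x imaging of fixed Hoechst-stained cells | Evaluation: Per-cell GR-EGFP intensity, nucleus versus surrounding cytoplasmic ring, well-averaged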
The depositor's hits bear a star. Hits are enriched below; roughly 2.4% of the tested compounds scored in any of these assays.

Results for Cc1nn(Cc2ccccc2)c(Cl)c1C(=O)Nc1ccc(OC(F)(F)F)cc1 ?
Mdm2 ligase inh: -15; zVAD death inh: 1; Hck Nef HTS: 1; Autophagy mod: inactive; TNF death inh: 5; Dynein transport: 2.2

Results for CC(O)(CS(=O)(=O)c1cccc(C(F)(F)F)c1)C(=O)Nc1ccc(C(F)(F)F)cc1 (centres undefined) ?
Mdm2 ligase inh: -12; zVAD death inh: 0; Hck Nef HTS: -1; Autophagy mod: inactive; TNF death inh: -1; Dynein transport: -0.018

How did O=C1NC(=O)N(Cc2ccccc2)C(=O)/C1=C/c1cnc(-c2ccccc2)nc1 do in these assays?
Mdm2 ligase inh: -14; zVAD death inh: 2; Hck Nef HTS: 58*; Autophagy mod: inactive; TNF death inh: 0; Dynein transport: 0.78

What do the screens show for `Cc1ccc2c(c1)C1CN(C)CCC1N2C(=O)c1cn(-c2ccccc2)nc1-c1ccccc1` (centres undefined)?
Mdm2 ligase inh: -14; zVAD death inh: 0; Hck Nef HTS: 18; Autophagy mod: active; TNF death inh: -5; Dynein transport: 0.11

Results for COc1ccc(CN2C(=O)NC(=O)/C(=C/c3ccc([N+](=O)[O-])o3)C2=O)cc1 ?
Mdm2 ligase inh: -19; zVAD death inh: 1; Hck Nef HTS: 142*; Autophagy mod: inactive; TNF death inh: 0; Dynein transport: -0.81

How did CC(=O)OC1C2CCC1C(N1CCCCC1)CC2 (centres undefined) do in these assays?
Mdm2 ligase inh: -6; zVAD death inh: 2; Hck Nef HTS: 25; Autophagy mod: inactive; TNF death inh: 0; Dynein transport: -0.3

What do the screens show for `Cc1cc2ccccc2c(=O)n1CC(=O)NCC(=O)N1CCC2(CC1)OCCO2`?
Mdm2 ligase inh: 24; zVAD death inh: 2; Hck Nef HTS: 24; Autophagy mod: active; TNF death inh: 0; Dynein transport: 0.011

How did Cc1ccc(N2C(=O)NC(=O)/C(=C\c3ccoc3)C2=O)cc1 do in these assays?
Mdm2 ligase inh: -8; zVAD death inh: 0; Hck Nef HTS: 5; Autophagy mod: inactive; TNF death inh: -2; Dynein transport: 0.27

Results for Cc1nc2ccccc2c(=O)n1-c1cc(F)ccc1F ?
Mdm2 ligase inh: -2; zVAD death inh: 2; Hck Nef HTS: 25; Autophagy mod: inactive; TNF death inh: 1; Dynein transport: -0.1

Results for CCc1ccccc1NC(=O)CNCc1ccccc1 ?
Mdm2 ligase inh: -12; zVAD death inh: 0; Hck Nef HTS: 19; Autophagy mod: inactive; TNF death inh: -1; Dynein transport: -0.21

What do the screens show for `COc1cc(CN2CCN(c3cc(C)ccc3C)CC2)ccc1O`?
Mdm2 ligase inh: 6; zVAD death inh: 0; Hck Nef HTS: 0; Autophagy mod: active; TNF death inh: -12; Dynein transport: -0.23

How did Cc1nn(Cc2ccccc2)c(Cl)c1C(=O)NC1CCCc2ccccc21 (centres undefined) do in these assays?
Mdm2 ligase inh: -12; zVAD death inh: 0; Hck Nef HTS: 0; Autophagy mod: active; TNF death inh: 1; Dynein transport: 0.082

What do the screens show for `c1cc2n(c1)-c1c(ccc3c1OCO3)CNC2c1ccc2c(c1)OCO2` (centres undefined)?
Mdm2 ligase inh: 4; zVAD death inh: 1; Hck Nef HTS: 1; Autophagy mod: inactive; TNF death inh: 4; Dynein transport: -0.0082

How did CN(C)/C=C1/C(=O)NC(=O)N(CCNc2ncc(C(F)(F)F)cc2Cl)C1=O do in these assays?
Mdm2 ligase inh: 0; zVAD death inh: 1; Hck Nef HTS: 154*; Autophagy mod: inactive; TNF death inh: 1; Dynein transport: -1.1

Results for Cc1ccc(-c2nc3ccccc3c(=O)n2-c2cccnc2)cc1 ?
Mdm2 ligase inh: 34*; zVAD death inh: -1; Hck Nef HTS: 4; Autophagy mod: inactive; TNF death inh: 0; Dynein transport: -0.51

How did Cc1ccc(N2C(=O)NC(=O)/C(=C/c3ccc(-c4ccc(C(=O)O)c(Cl)c4)o3)C2=O)cc1 do in these assays?
Mdm2 ligase inh: 20; zVAD death inh: 6; Hck Nef HTS: 52*; Autophagy mod: inactive; TNF death inh: -1; Dynein transport: 0.61

How did c1ccc(-c2nc(N3CCOCC3)s[n+]2-c2ccccc2)cc1 do in these assays?
Mdm2 ligase inh: 3; zVAD death inh: 0; Hck Nef HTS: -10; Autophagy mod: inactive; TNF death inh: 1; Dynein transport: 0.23

What do the screens show for `COc1ccc(C2NCc3ccc4c(c3-n3cccc32)OCO4)cc1O` (centres undefined)?
Mdm2 ligase inh: -4; zVAD death inh: 1; Hck Nef HTS: -1; Autophagy mod: active; TNF death inh: -8; Dynein transport: -0.56

Results for Cn1cccc1/C=C1\C(=O)NC(=O)N(Cc2ccco2)C1=O ?
Mdm2 ligase inh: -4; zVAD death inh: -1; Hck Nef HTS: 37; Autophagy mod: inactive; TNF death inh: -2; Dynein transport: -0.23

What do the screens show for `C=C1C(=O)O[C@H]2[C@H]1[C@H](OC(=O)CC(=O)O[C@@H]1C[C@@H](C)[C@@H]3C=CC(=O)[C@@]3(C)[C@H]3OC(=O)C(=C)[C@H]13)C[C@@H](C)[C@H]1C=CC(=O)[C@]12C`?
Mdm2 ligase inh: -4; zVAD death inh: 0; Hck Nef HTS: 27; TNF death inh: 3; Dynein transport: -3.3

How did CN1/C(=C\C=C\C2=[N+](C)c3ccc4ccccc4c3C2(C)C)C(C)(C)c2ccccc21 do in these assays?
Mdm2 ligase inh: -64; zVAD death inh: 16; Hck Nef HTS: 9; Autophagy mod: active; TNF death inh: -15; Dynein transport: -1.6

How did O=c1c2ccccc2nc(-c2ccccc2)n1-c1cccnc1 do in these assays?
Mdm2 ligase inh: -32; zVAD death inh: 0; Hck Nef HTS: -1; Autophagy mod: inactive; TNF death inh: -1; Dynein transport: 0.62

Results for COc1ccc(/C=C2/C(=O)NC(=O)N(Cc3ccco3)C2=O)cc1 ?
Mdm2 ligase inh: -24; zVAD death inh: 11; Hck Nef HTS: 57*; Autophagy mod: inactive; TNF death inh: 0; Dynein transport: -0.47

Results for NC(=O)c1cn(C2OC(CO)C(O)C2O)c2ncnc(N)c12 (centres undefined) ?
Mdm2 ligase inh: -27; zVAD death inh: 57; Hck Nef HTS: 54*; Autophagy mod: inactive; TNF death inh: -8; Dynein transport: 0.5

Results for O=C1CCCN1CC#CCN1CCCC1 ?
Mdm2 ligase inh: -9; zVAD death inh: 0; Hck Nef HTS: 15; TNF death inh: 1; Dynein transport: -1.1
